# TRPC4 inh: blocks the mouse TRPC4 cation channel. Q9QUQ5. HEK293 TRPC4beta/mu-opioid, DAMGO-evoked Fluo4 calcium flux; hits give low values. B-score at 10 µM. 300,000 compounds, 0.39% hits. AID 2247;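 active = B-score over 3 SD under the library average, no early fluorescence shift, positive overall ratio signal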
#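 test system = HEK293 cells with stable TRPC4beta plus mu-opioid receptor expression | detection = Fluo4 Ca2+ flux fluorescence | read-out = integrated fluorescence ratio relative to baseline, converted to per-well B score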
# TRPC4 PAM: TRPC4 (mouse) allosteric potentiation. Q9QUQ5. HEK293 TRPC4beta/mu-opioid, DAMGO EC20, Fluo-4 Ca2+ flux; hits give high values. B-score at 10 µM. 310,000 compounds, 0.42% hits;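 active = B-score of calcium response area above 5 SD of library B-scores, with initial fluorescence ratio within 5 SD of library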;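 also: B-score of integrated fluorescence ratio over time as area under calcium response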
# TRPC4 agonist: activators of mouse TRPC4 channel. B-score at 10 µM. 310,000 compounds, 0.49% hits. HEK293 TRPC4beta/mu-opioid, Fluo4 calcium fluorescence; hits give high values. Q9QUQ5;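 active = B-score above 5 SD of library B-scores, and initial fluorescence ratio not above library mean plus 5 SD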;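 also: positive B-score marks a calcium rise read as TRPC4 activation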
#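 System – HEK293 cells stably co-expressing mouse TRPC4beta and mu-opioid receptor · Signal – Fluo4 calcium-sensitive dye fluorescence, kinetic, 1 Hz baseline · Benchmarks – buffer (low) and maximal DAMGO (high) · Read-out – B score of integrated fluorescence ratio per well · Incubation – dye loading 45 min room temperature, 110 s kinetic read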
# TRPC6 activator: activates the mouse TRPC6 cation channel; Q61143; HEK293-TRPC6 membrane potential dye fluorescence; hits give high values; B-score at 10 µM; 310,000 compounds, 0.13% hits;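 active = B-score of the integrated fluorescence ratio above library mean plus 3 SD, and starting fluorescence ratio within library mean plus 5 SD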;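 also: higher score means more depolarization so channel activation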
# TRPC6 inhibitor: mouse TRPC6 channel inhibition. Q61143. HEK293-TRPC6, membrane potential dye, ACh-evoked depolarization; hits give low values. B-score at 10 µM. 310,000 compounds, 1.1% hits;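 active = B-score under library mean minus 3 SD, initial fluorescence not abnormally high, positive integrated signal ratio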;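 also: B-score derived from integrated fluorescence ratio over the kinetic read; more negative B-score means stronger inhibition of depolarization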
# Numbers without * were called inactive; i = inactive. A selection: hits, their analogues and other compounds. The true share with any hit is near 2.3%.
SMILES,TRPC4 inh,TRPC4 PAM,TRPC4 agonist,TRPC6 activator,TRPC6 inhibitor
COc1ccccc1/C=C1\SC(=S)N(NS(=O)(=O)c2ccccc2)C1=O,i,i,i,i,i
Cc1cccc(CN(C)CCc2ccccn2)c1,i,i,i,i,i
CC1CCc2c(cnc3ncnn23)C1 (stereo not given),i,i,i,i,i
C/C(Cl)=C/Cn1c(SCCN2CCOCC2)nc2c1c(=O)[nH]c(=O)n2C,i,i,i,i,i
COc1cccc(/C=C2\SC(=S)N(CC3CCCO3)C2=O)c1 (stereo not given),-6*,i,i,i,i
COc1ccc(OC)c(C2=NS(=O)(=O)N(C)C(C(=O)NCc3ccco3)=C2)c1,i,i,i,i,i
O=C(C1CCN(CC2CC=CCC2)CC1)N(CCc1ccccc1)Cc1ccccc1 (stereo not given),-5*,i,i,i,i
COc1ccc(C(c2c(O)ccc3ccccc23)N2CCOCC2)c(OC)c1 (stereo not given),-6*,i,i,i,i
CCCNS(=O)(=O)c1ccc(OCC(=O)NCc2ccc3c(c2)OCO3)cc1,i,i,i,i,i
O=C(Nc1ccc(Cl)c([N+](=O)[O-])c1)C(Sc1ccccc1)c1ccccc1 (stereo not given),i,i,i,i,i
CN1CCN(c2nc(-c3cccnc3)nc3scc(-c4ccccc4)c23)CC1,-7*,i,64*,i,i
COc1ccc(CNC(=O)CN(C)Cc2ccccc2F)cc1OC,-6*,i,i,i,i
NS(=O)(=O)c1ccc(NC(=O)CN2CCCN(S(=O)(=O)c3ccc(F)cc3)CC2)cc1,i,i,i,i,i
CN(C)C(CNC(=O)C1CC(=O)N(Cc2ccccc2)C1)c1ccccc1 (stereo not given),i,i,72*,i,i
CN(C)CCCNC(=S)NCC(c1ccc(Cl)cc1Cl)c1c[nH]c2ccccc12 (stereo not given),i,12*,i,i,i
C=CCN1C(=O)C(=O)N(Cc2nc3ccccc3s2)C1=O,i,i,i,i,i
Cc1ccc(C(=O)C2=C(O)C(=O)N(Cc3cccnc3)C2c2ccc(Br)cc2)o1 (stereo not given),i,i,i,i,i
CC1(C)C(=O)Nc2ccccc2N1C(=O)COC(=O)C1CCCCC1,i,10*,i,i,i
CCOc1cc2c3c(c1)C(C)=CC(C)(C)N3C(=O)C2=O,i,i,i,i,i
CCSc1nc2c(c(=O)n1Cc1ccccc1)SC(C)C2 (stereo not given),-6*,i,i,i,i
CCCn1c(=N)n(CC(=O)c2ccc([N+](=O)[O-])cc2)c2ccccc21,i,i,i,i,i
Fc1ccc(-[n+]2nc(Nc3ccccc3)sc2-c2c(Cl)cccc2Cl)cc1,i,i,55*,i,i
CCN(CC)CCOC(=O)c1cccc(Br)c1,i,27*,i,i,i
COCCNc1oc(/C=C/c2ccccc2)nc1C#N,i,i,i,i,i
CC(C)(C)NC(=O)CCN(/N=C/c1ccccc1F)C1=NS(=O)(=O)c2ccccc21,i,i,i,i,i
SMILES,TRPC4 inh,TRPC4 PAM,TRPC4 agonist,TRPC6 activator,TRPC6 inhibitor
Cc1ccc(Nc2nnc(-c3ccncc3)s2)c(Br)c1,i,i,i,i,i
CC(C)[C@H](Nc1ccc(C(F)(F)F)cc1[N+](=O)[O-])C(=O)O,i,i,i,i,i
CCN(Cc1ccccc1)S(=O)(=O)c1ccc(C(=O)N(CCCN(C)C)c2nc3ccc(F)cc3s2)cc1,i,i,63*,i,i
CN1CCN(C2=Nc3cc(F)ccc3Cc3ccccc32)CC1,i,i,i,i,-5.2*
COc1ccc(N2CCN(c3ccc(C(=O)O)cc3[N+](=O)[O-])CC2)cc1,i,i,i,i,i
O=C(COc1ccc(Cl)cc1Cl)Nc1ccc(CN2CCOCC2)cc1,i,i,i,i,i
COc1ccc2c(c1)sc(N)[n+]2Cc1cc(C)cc2cccnc12,-5*,i,i,i,i
CCOC(=O)N1CCC(NC(=O)CS(=O)Cc2nc(-c3ccccc3C)oc2C)CC1 (stereo not given),i,13*,i,i,i
CCn1c(=O)c([N+](=O)[O-])c(NCC2CCCO2)c2ccccc21 (stereo not given),i,i,i,i,i
CC(=O)Nc1ccc(/C=N/N2C(=O)NC(C)(c3ccc(OC(F)F)cc3)C2=O)cc1 (stereo not given),i,i,95*,i,i
CCOc1ccccc1NC(=O)CN(c1ccc(OC)cc1)S(=O)(=O)c1c(C)[nH]c(=O)[nH]c1=O,i,20*,i,i,i
NCCNC(=O)c1c(NC(=O)c2ccccc2)sc2c1CCCC2,i,i,175*,i,i
Cc1nc2scc(-c3ccccc3)c2c(=O)n1N=C1C=CC(=O)C=C1,-6*,i,i,i,i
CCCC(=O)NC(c1ccccc1)c1ccc2cccnc2c1O (stereo not given),i,i,i,i,-5.8*
O=C(NCCCN1CCN(CCCNC(=O)c2ccc3c(c2)OCO3)CC1)c1ccc2c(c1)OCO2,i,i,138*,i,i
CCCCn1c2ccccc2c2nnc(SCCN3CCCCC3)nc21,-7*,i,i,i,i
CCOC(=O)c1c(NC(=O)COC(=O)Cc2c[nH]c3ccccc23)sc(C(=O)N(C)C)c1C,i,53*,175*,i,i
CC(NC(=O)CSc1nnc(-c2cccnc2)n1N)c1ccccc1 (stereo not given),i,i,i,i,i
CC1CCCN(S(=O)(=O)c2ccc(NC(=O)C3CCN(C(=O)c4ccco4)CC3)cc2)C1 (stereo not given),i,i,60*,i,i
CC(C)CCNC(=O)C(c1cccnc1)N(Cc1ccccc1)C(=O)Cn1nnc2ccccc21 (stereo not given),i,i,i,i,i
Cc1ccccc1OCC(=O)Nc1cc(S(=O)(=O)N2CCCCC2)ccc1N1CCN(C)CC1,i,i,84*,i,i
COc1ccc(-n2cnnc2SCC(=O)Nc2ccccc2F)cc1,i,i,i,i,i

# Screening results as filed in PubChem.
